Measured values collected from several papers.
Lines come from different studies, so protocols differ.
Target: Histone deacetylase 8 (HDAC8, Homo sapiens, UniProt Q9BY41)
Read-out: enzyme activity
Mode: inhibitor
One construct used (Q9BY41 1-377): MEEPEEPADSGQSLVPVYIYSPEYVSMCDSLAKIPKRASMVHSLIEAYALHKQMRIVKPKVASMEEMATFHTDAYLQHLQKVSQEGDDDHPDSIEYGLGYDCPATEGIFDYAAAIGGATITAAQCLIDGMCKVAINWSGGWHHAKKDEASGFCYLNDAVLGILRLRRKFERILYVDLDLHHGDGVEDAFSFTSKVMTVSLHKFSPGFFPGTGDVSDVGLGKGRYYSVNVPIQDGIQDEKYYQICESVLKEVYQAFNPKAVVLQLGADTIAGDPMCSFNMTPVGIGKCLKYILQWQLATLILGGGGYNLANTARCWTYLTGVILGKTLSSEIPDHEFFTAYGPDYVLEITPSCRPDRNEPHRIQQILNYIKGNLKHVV

| Structure (SMILES) | test | IC50 [µM] |
| --- | --- | --- |
| CCCON(Cc1ccc(C(=O)NO)cc1)C(=O)Nc1ccc(N(C)C)cc1 | fluorescence | 4.46 |
| Nc1ccc(-c2ccncc2)cc1NC(=O)N1CCCC1 | – | > 33.3 |
| CCCON(Cc1ccc(C(=O)NO)cc1)C(=O)Nc1ccccc1 | fluorescence | 4.64 |
| O=C(/C=C/c1ccc(O)c(O)c1)O[C@@H]1C[C@](O)(C(=O)O)C[C@@H](O)[C@H]1O | – | 8.62 |
| CC(C)C[C@H]1CC(=O)N2CCC[C@H]2C(=O)N[C@@H](CCCCCC(=O)NO)C(=O)N[C@@H](Cc2c[nH]c3ccccc23)C(=O)N1 | – | 0.18 |
| CCCC[C@H](NC(=O)[C@H](C)c1c(C)[nH]c2ccc(O)cc12)c1ncc(-c2cc3ccccc3nc2OC)[nH]1 | – | > 45 |
| O=c1c(O)c(-c2ccc(O)c(O)c2)oc2cc(O)cc(O)c12 | – | 7.72 |
| O=C(CCCCCCC(=O)N[c-]1cccc1)NO.[Fe+2].c1cc[cH-]c1 | fluorescence | 1.36 |
